Screening data from PubChem.
OX1R antag-1: blocks the human orexin 1 receptor | CHO/OX1R cells, Fluo-8 calcium fluorescence, orexin A | 0.43% of 330,000 active | inhibition, % at 5 µM | O43613;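 active = inhibition above its plate's threshold, mean inhibition of all tested compounds on the plate plus 3 SD, cut at about 37% in these data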;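 also: 0% = orexin A challenge wells and 100% = SB-334867-A antagonist wells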
OX1R antag-2: OX1R (human) antagonism; O43613; OX1R-expressing cells, FRET antagonist read-out; inhibition, % at 6.6 µM; 1.8% of 330,000 active; AID 485270; in the data active = inhibition mostly above about 38%, no sharp cut-off; inactive = mostly below about 40%;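 also: 0% = agonist challenge alone and 100% = reference antagonist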
TAAR1 antag: antagonists of human TAAR1 | CHO RD-HGA16 TAAR1, Fluo-8 calcium fluorescence, antagonist | Q96RJ0 | 1.5% of 360,000 active | inhibition, % at 3 µM;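 active = inhibition above a per-plate cutoff, the mean inhibition of test compounds on that plate plus 3 SD, cut at about 49% in these data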;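 also: 0% = DMSO plus EC80 beta-PEA response and 100% = DMSO alone without agonist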
Target sequence (Q96RJ0 whole entry, looked up): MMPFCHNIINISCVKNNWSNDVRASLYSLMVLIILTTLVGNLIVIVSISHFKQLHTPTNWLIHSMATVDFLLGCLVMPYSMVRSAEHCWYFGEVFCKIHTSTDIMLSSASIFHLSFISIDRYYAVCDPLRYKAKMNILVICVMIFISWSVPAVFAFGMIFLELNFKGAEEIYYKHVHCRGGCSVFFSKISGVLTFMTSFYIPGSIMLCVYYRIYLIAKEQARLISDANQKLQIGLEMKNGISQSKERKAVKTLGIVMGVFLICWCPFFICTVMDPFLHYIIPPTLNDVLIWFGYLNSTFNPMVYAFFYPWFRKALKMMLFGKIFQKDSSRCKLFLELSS
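Test system – hTAAR1-expressing CHO RD-HGA16 cells, Gα16-coupled · Also added – β-PEA at EC80 concentration, post-compound challenge · Compound – 3 µM, single point · Incubation – dye loading 75 min at 37 °C, then 30 min room temperature · Measured by – Fluo-8 intracellular calcium dye fluorescence, real-time kinetic reads · Benchmarks – vehicle and agonist controls · Replicates – singlicate, one well per test compound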
TAAR1 agonist: agonists of human TAAR1. activation, % at 3 µM. Q96RJ0. 0.99% of 360,000 active. CHO RD-HGA16 TAAR1, Fluo-8 calcium fluorescence; vehicle wells 0%, saturating PEA agonist 100%;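 active = activation above the mean activation of all test compounds in the run plus 3 SD, cut at about 38% in these data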
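Repeats: no replicates (n 1) | Material: CHO-derived RD-HGA16 cells with stable Gα16 and human TAAR1 | Technique: Kinetic Fluo-8 calcium fluorescence | Schedule: 17-24 h seeding, 75 min 37 °C dye, 30 min RT | Evaluation: % activation from peak over basal fluorescence ratio, DMSO-to-PEA scaled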
CHO parental Ca: counter-screen: ATP calcium response change in parental CHO cells. 0.63% of 330,000 active. parental CHO-K1, ATP-induced calcium, Fluo-8 fluorescence. inhibition, % at 5.6 µM;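 active = inhibition above that plate's mean sample inhibition plus 3 SD, cut at about 26% in these data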;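 also: 0% = ATP-challenged DMSO wells and 100% = DMSO wells without ATP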
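Test system: untransfected parental CHO cell line; also added: ATP stimulus; dosing: 5.6 µM, single dose; signal: calcium-sensitive Fluo-8 fluorescence; measure: percent inhibition of ATP-evoked calcium rise, normalized to controls; benchmarks: low control ATP plus DMSO, high control DMSO only; replication: one well per compound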
Active calls of the source: *. Compounds with a hit are over-represented: about 3.9% of the library has one in this group of screens.

`C=CCSc1nnc(-c2cc3c(-c4ccccc4)nn(C)c3s2)n1C` gave OX1R antag-1 -4, OX1R antag-2 75*, TAAR1 antag 1, TAAR1 agonist 12 and CHO parental Ca -29.
Screening CS(=O)(=O)Nc1ccccc1C(=O)Nc1cc(Cl)cc(Cl)c1 returned OX1R antag-1 11, OX1R antag-2 46*, TAAR1 antag 23, TAAR1 agonist 15 and CHO parental Ca 19.
Screening CC(C)CNC(=O)C1(C)CCCN1C(=O)c1cccnc1Oc1ccccc1 (centres undefined) returned TAAR1 antag -18 and TAAR1 agonist 1.
For O=C(CSc1ncnc2[nH]ncc12)Nc1nc(-c2ccc(F)c(F)c2)cs1 the results were OX1R antag-1 45*, OX1R antag-2 52*, TAAR1 antag 62*, TAAR1 agonist 24 and CHO parental Ca 42*.
`CC(C)N(C[C@@H]1CSCCS(=O)(=O)N1)C(C)C` gave TAAR1 antag 13 and TAAR1 agonist 1.
For Cc1ccccc1C(=O)N1CCC2CC1c1cc(-c3ccc(F)cc3)ccc12 (centres undefined) the results were TAAR1 antag 59* and TAAR1 agonist 0.
Cc1cccc(N2CCN(C(=O)CSCc3c(C)noc3C)CC2)c1C was read as OX1R antag-1 18, OX1R antag-2 30 and CHO parental Ca 46*.
`CCC(=O)N1CCCC(C(=O)Nc2nc3ccccc3[nH]2)CC1` (centres undefined) gave TAAR1 antag -4 and TAAR1 agonist 1.
`Cn1c(N)c(C(=O)COC(=O)C2(c3ccc(F)cc3)CCCC2)c(=O)n(C)c1=O` gave OX1R antag-1 -10, OX1R antag-2 15, TAAR1 antag 65*, TAAR1 agonist 25 and CHO parental Ca -4.
Screening COc1ccc(N2CCc3c(C)nc4c(OC)cccc4c32)cc1 returned OX1R antag-1 -5, OX1R antag-2 70*, TAAR1 antag -28, TAAR1 agonist 1 and CHO parental Ca 6.
For Cn1cnc(S(=O)(=O)N2CCCCC2c2cc(C(=O)Nc3ccc(F)c(Cl)c3)no2)c1 (centres undefined) the results were TAAR1 antag 18 and TAAR1 agonist 4.
For O=C(CCc1nnc(C2CCCCC2)o1)N1CCN(c2ccccc2F)CC1 the results were OX1R antag-1 -24, OX1R antag-2 22, TAAR1 antag -23, TAAR1 agonist 1 and CHO parental Ca 46*.
`O=C(Nc1cccc(C(F)(F)F)c1)c1scc2c1OCCO2` gave OX1R antag-1 -7, OX1R antag-2 15, TAAR1 antag 7, TAAR1 agonist 2 and CHO parental Ca 43*.
For CC(C)CC(Nc1ncnc2scc(-c3ccccc3)c12)C(=O)O (centres undefined) the results were OX1R antag-1 -3, OX1R antag-2 16, TAAR1 antag -9, TAAR1 agonist 2 and CHO parental Ca -7.
`CC(C)(C)NC(=O)COC(=O)CNC(=O)c1cc(Cl)cc([N+](=O)[O-])c1` gave OX1R antag-1 -6, OX1R antag-2 44, TAAR1 antag 0, TAAR1 agonist 1 and CHO parental Ca -5.
For CC(C)(C)OC(=O)N1C[C@H](O)C[C@H]1C(=O)OCC(=O)c1ccc([N+](=O)[O-])cc1 the results were OX1R antag-1 -5, OX1R antag-2 37*, TAAR1 antag 12, TAAR1 agonist 0 and CHO parental Ca -4.
`CCCN(CC(=O)NC(=O)NCc1ccccc1)CC(=O)Nc1ccc(F)c(F)c1F` gave TAAR1 antag -28 and TAAR1 agonist 1.
`Cc1ccc(-c2nnc(-c3cccc(NC(=O)c4cccs4)c3)o2)cc1` gave OX1R antag-1 -17, OX1R antag-2 30, TAAR1 antag 52*, TAAR1 agonist 4 and CHO parental Ca 8.
Screening Cc1ccc(S(=O)(=O)NCC2CCN(C(=O)C(=O)c3cccs3)CC2)cc1 returned TAAR1 antag -12 and TAAR1 agonist 2.
Screening COCCNC(=O)C(c1ccc(F)cc1)N(Cc1cccs1)C(=O)CCC(=O)Nc1ccccn1 (centres undefined) returned OX1R antag-1 17, OX1R antag-2 76*, TAAR1 antag 1, TAAR1 agonist 0 and CHO parental Ca -18.
`CC(=O)NC(c1ccc(F)c(F)c1)c1nc(-c2cc3ccccc3o2)cs1` (centres undefined) gave TAAR1 antag -23 and TAAR1 agonist 0.
Screening CC1CC1C(=O)Nc1cc(C(F)(F)F)ccc1N1CCOCC1 (centres undefined) returned OX1R antag-1 -9, OX1R antag-2 16, TAAR1 antag -13, TAAR1 agonist 1 and CHO parental Ca -11.
CCOC(=O)C1=NOC2(C1)C(=O)Nc1ccc(OC)cc12 (centres undefined) was read as TAAR1 antag 9 and TAAR1 agonist 3.
Screening Cn1cc([N+](=O)[O-])c(C(=O)Nc2ccc(C(=O)N3CCCCC3)cc2)n1 returned OX1R antag-1 -16, OX1R antag-2 73*, TAAR1 antag 2, TAAR1 agonist 1 and CHO parental Ca -10.
`CC(C)(C)S(=O)(=O)N1C[C@H]2CC/C=C\C/C=C\2[C@@H]1CCO` gave TAAR1 antag 5 and TAAR1 agonist 0.
For O=C1c2cccc3c([N+](=O)[O-])ccc(c23)C(=O)N1CCc1ccccn1 the results were OX1R antag-1 1, OX1R antag-2 9, TAAR1 antag 18, TAAR1 agonist 0 and CHO parental Ca 6.
NNc1nc(Nc2ccc([N+](=O)[O-])cc2)nc(N2CCCCCC2)n1 was read as OX1R antag-1 -28, OX1R antag-2 14, TAAR1 antag -19, TAAR1 agonist 5 and CHO parental Ca -17.
Screening C[C@H](O)[C@@H]1C(=O)N2CCc3c([nH]c4cccc(-c5ccccc5)c34)[C@@H]2C[C@@H]1N(C)C(=O)Nc1ccccc1 returned TAAR1 antag 11 and TAAR1 agonist 1.
`O=C(CSc1nc2ccccc2s1)CSc1nc2ccccc2s1` gave OX1R antag-1 -23, OX1R antag-2 45*, TAAR1 antag 15, TAAR1 agonist 0 and CHO parental Ca -11.
`Cc1ccc(C(=O)OCC(=O)NNC(=O)c2ccc([N+](=O)[O-])cc2)o1` gave OX1R antag-1 -10, OX1R antag-2 41*, TAAR1 antag -26, TAAR1 agonist 4 and CHO parental Ca -11.
Screening CCc1cc(-c2nnn(CCC3COCCO3)c2CC)ccc1-c1cn(Cc2ccccc2)nn1 (centres undefined) returned TAAR1 antag -7 and TAAR1 agonist 11.
Screening O=C(Cc1ccc([N+](=O)[O-])cc1)Nc1ccc(Cl)cc1 returned OX1R antag-1 4, OX1R antag-2 17, TAAR1 antag -5, TAAR1 agonist 2 and CHO parental Ca 6.
